The values that follow come from publication PMC4238798 (Biochemistry, 2014).

For assay [1], the target named is T1, RePC (Rhizobium etli pyruvate carboxylase) (Rhizobium etli, UniProt Q2K340).
T1 sequence (Q2K340 1-1154): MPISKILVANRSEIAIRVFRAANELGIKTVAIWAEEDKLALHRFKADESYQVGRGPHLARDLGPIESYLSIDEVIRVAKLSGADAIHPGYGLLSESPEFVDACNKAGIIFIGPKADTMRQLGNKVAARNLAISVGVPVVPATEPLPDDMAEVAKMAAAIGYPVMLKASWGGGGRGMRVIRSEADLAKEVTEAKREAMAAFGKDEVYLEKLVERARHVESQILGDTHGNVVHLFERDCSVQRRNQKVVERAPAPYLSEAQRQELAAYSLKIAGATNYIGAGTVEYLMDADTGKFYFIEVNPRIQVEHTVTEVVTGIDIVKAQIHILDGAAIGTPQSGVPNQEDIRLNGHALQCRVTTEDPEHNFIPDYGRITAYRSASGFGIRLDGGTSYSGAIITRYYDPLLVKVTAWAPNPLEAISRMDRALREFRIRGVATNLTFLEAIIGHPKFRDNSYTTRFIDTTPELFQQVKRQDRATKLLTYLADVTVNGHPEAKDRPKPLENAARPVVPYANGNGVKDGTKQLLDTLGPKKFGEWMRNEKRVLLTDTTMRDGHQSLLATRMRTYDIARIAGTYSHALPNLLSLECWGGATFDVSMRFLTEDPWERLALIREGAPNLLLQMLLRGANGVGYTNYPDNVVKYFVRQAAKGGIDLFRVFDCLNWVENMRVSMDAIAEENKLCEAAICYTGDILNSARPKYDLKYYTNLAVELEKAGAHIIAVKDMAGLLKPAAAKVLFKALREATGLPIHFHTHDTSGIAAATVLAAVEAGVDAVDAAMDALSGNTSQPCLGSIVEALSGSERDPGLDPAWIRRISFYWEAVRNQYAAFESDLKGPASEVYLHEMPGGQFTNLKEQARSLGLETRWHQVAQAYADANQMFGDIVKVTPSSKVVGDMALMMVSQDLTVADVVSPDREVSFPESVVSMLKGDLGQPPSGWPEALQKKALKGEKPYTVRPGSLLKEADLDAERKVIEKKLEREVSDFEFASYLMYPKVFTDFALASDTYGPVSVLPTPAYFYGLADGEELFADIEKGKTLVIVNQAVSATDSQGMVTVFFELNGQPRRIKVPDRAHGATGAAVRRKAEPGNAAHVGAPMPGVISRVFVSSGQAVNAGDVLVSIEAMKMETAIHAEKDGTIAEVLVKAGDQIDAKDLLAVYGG
Put plainly: malate dehydrogenase-coupled pyruvate carboxylation assay. The assay is classed as biochemical. The procedure, abridged:
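N-terminally His-tagged R. etli enzyme, expressed in E. coli BL21(DE3). NADH oxidation followed, with oxaloacetate converted to malate by 5 units of malate dehydrogenase. Run at 30 °C in 0.1 M Tris-HCl pH 7.8 with 20 mM NaHCO3, 6 mM MgCl2, 1 mM MgATP, 0.2 mM NADH and 10 mM pyruvate. Activator varied 0–150 μM at 0–8 mM L-aspartate. kapp = initial velocity/enzymic biotin. Hill-equation nonlinear least-squares fit gives the activation constant.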

Assay [2] deals with T1, RePC (Rhizobium etli pyruvate carboxylase). Put plainly: malate dehydrogenase-coupled pyruvate carboxylation assay, global fit. It is filed as biochemical.

Take `CC(=O)SCCNC(=O)CCNC(=O)[C@H](O)C(C)(C)COP(=O)(O)OP(=O)(O)OC[C@H]1O[C@@H](n2cnc3c(N)ncnc32)[C@H](O)[C@@H]1OP(=O)(O)O` [acetyl-CoA]: the EC50 in assay [1] stood at 7.3 ± 0.9 µM. Compound `N[C@@H](CC(=O)O)C(=O)O` [L-aspartate] gave a Ki in assay [2] of 1260 ± 80 µM.
